Here are results for 19 compounds from ChEMBL document CHEMBL3286320, “Design, Synthesis, and Optimization of Balanced Dual NK1/NK3 Receptor Antagonists” (ACS Med Chem Lett, 2014).

One assay has as its target Substance-P receptor (Homo sapiens, UniProt P25103). Kind of assay: Displacement of [125I]-Bolton Hunter-substance P from human NK1 receptor expressed in human U373MG cells. In kind it is cell-based, U-373MG ATCC. The essentials:
(§1)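 Radioligand binding on membranes: NK1 on membranes from U-373MG cells, which express the receptor endogenously; NK3 on membranes from CHO cells stably expressing the recombinant human receptor.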

Another assay has as its target T1, Neuromedin-K receptor (Homo sapiens, UniProt P29371).
T1 sequence (P29371 whole entry): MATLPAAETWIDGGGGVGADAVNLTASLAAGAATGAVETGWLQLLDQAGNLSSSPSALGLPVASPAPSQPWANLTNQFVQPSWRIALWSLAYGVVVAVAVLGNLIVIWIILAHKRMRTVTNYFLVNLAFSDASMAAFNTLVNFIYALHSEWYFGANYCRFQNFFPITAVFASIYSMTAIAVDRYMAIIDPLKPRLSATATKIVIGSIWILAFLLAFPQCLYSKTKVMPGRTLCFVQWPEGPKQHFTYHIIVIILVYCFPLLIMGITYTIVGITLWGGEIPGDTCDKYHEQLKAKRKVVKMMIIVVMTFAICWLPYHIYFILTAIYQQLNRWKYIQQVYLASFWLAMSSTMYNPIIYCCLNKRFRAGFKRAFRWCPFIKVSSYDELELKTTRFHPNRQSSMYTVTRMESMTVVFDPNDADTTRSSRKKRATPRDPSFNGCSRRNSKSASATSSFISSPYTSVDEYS
Put plainly: Displacement of [3H]-SR142801 from human NK3 receptor expressed in recombinant CHO cells. In kind it is cell-based. The method in brief:
as §1

Chain of Substance-P receptor (P25103 whole entry): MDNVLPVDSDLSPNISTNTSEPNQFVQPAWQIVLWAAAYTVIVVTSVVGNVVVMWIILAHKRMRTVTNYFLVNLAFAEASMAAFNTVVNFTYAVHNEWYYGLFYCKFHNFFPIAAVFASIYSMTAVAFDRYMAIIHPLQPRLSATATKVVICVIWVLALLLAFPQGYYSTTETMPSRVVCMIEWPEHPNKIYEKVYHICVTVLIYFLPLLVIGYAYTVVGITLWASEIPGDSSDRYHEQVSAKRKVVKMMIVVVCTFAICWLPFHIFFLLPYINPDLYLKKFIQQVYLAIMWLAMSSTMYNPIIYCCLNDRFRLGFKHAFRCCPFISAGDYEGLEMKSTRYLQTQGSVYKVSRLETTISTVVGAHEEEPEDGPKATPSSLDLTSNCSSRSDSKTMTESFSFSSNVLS

Usually Ki stands for a dissociation constant, usually derived from enzyme kinetics or from competition with a known ligand. For the compound `CN(C)CCNC(=O)[C@@H](Cc1ccccc1)NC(=O)[C@](C)(CCN1CCC2(CC1)OC(=O)N(C)c1ccc(F)cc12)c1ccc(Cl)c(Cl)c1`, the Ki at Substance-P receptor is 39.8 nM; on Neuromedin-K receptor, 31.6 nM.
The corresponding values for `CN1C(=O)OC2(CCN(CC[C@H](C(=O)N(C)[C@@H](Cc3ccccc3)C(=O)NCCN)c3ccc(Cl)c(Cl)c3)CC2)c2cc(F)ccc21` are 200 nM and 1260 nM.
On to `CN1C(=O)OC2(CCN(CCC[C@@H](C(=O)N(C)[C@@H](Cc3ccccc3)C(=O)NCCN)c3ccc(Cl)c(Cl)c3)CC2)c2cc(F)ccc21`, for which the Ki at Substance-P receptor was 50.1 nM; on Neuromedin-K receptor it was 3980 nM.
Turning to `CN1C(=O)OC2(CCN(CCC[C@H](C(=O)N(C)[C@@H](Cc3ccccc3)C(=O)NCCN)c3ccc(Cl)c(Cl)c3)CC2)c2cc(F)ccc21`, the results for the Ki on Substance-P receptor and on Neuromedin-K receptor were 398 nM and 6310 nM, respectively.
Regarding `CN1C(=O)OC2(CCN(CC[C@@](C)(C(=O)N[C@@H](Cc3ccccc3)C(=O)NCCN)c3ccc(Cl)c(Cl)c3)CC2)c2cc(F)ccc21`, the Ki on Substance-P receptor is 126 nM; on Neuromedin-K receptor, 63.1 nM.
The corresponding values for `CN1C(=O)OC2(CCN(CC[C@](C)(C(=O)N[C@@H](Cc3ccccc3)C(=O)NCCN)c3ccc(Cl)c(Cl)c3)CC2)c2cc(F)ccc21` are 398 nM and 10000 nM.
As to `CN1C(=O)OC2(CCN(CC[C@](C)(C(=O)N[C@H](Cc3ccccc3)C(=O)NCCN)c3ccc(Cl)c(Cl)c3)CC2)c2cc(F)ccc21`, the Ki on Substance-P receptor was 631 nM; at Neuromedin-K receptor it was 2000 nM.
As to `CN1C(=O)OC2(CCN(CC[C@@](C)(C(=O)N[C@H](Cc3ccccc3)C(=O)NCCN)c3ccc(Cl)c(Cl)c3)CC2)c2cc(F)ccc21`, the Ki on Substance-P receptor was 20 nM; at Neuromedin-K receptor it was 50.1 nM.
On to `CN1C(=O)OC2(CCN(CCC[C@@](C)(C(=O)N[C@H](Cc3ccccc3)C(=O)NCCN)c3ccc(Cl)c(Cl)c3)CC2)c2cc(F)ccc21`, for which the Ki on Substance-P receptor is 63.1 nM; at Neuromedin-K receptor, 1580 nM.
For `CN1C(=O)OC2(CCN(CC[C@@](C)(C(=O)N[C@H](C(=O)NCCN)c3ccccc3)c3ccc(Cl)c(Cl)c3)CC2)c2cc(F)ccc21`, the Ki at Substance-P receptor was 251 nM; at Neuromedin-K receptor, 39.8 nM.
In the same order, the values of `CN1C(=O)OC2(CCN(CCC[C@@](C)(C(=O)N[C@H](C(=O)NCCN)c3ccccc3)c3ccc(Cl)c(Cl)c3)CC2)c2cc(F)ccc21` are 316 nM and 794 nM.
As to `CNCCNC(=O)[C@@H](Cc1ccccc1)NC(=O)[C@](C)(CCN1CCC2(CC1)OC(=O)N(C)c1ccc(F)cc12)c1ccc(Cl)c(Cl)c1`, the Ki on Substance-P receptor was 15.8 nM; at Neuromedin-K receptor, 20 nM.
Turning to `CN(C)CCNC(=O)[C@@H](Cc1ccccc1)NC(=O)[C@](C)(CCCN1CCC2(CC1)OC(=O)N(C)c1ccc(F)cc12)c1ccc(Cl)c(Cl)c1`, the figures for the Ki at Substance-P receptor and at Neuromedin-K receptor were 20 nM and 1000 nM, respectively.
The corresponding values for `CN1C(=O)OC2(CCN(CC[C@@](C)(C(=O)N[C@H](Cc3ccccc3)C(=O)NCCO)c3ccc(Cl)c(Cl)c3)CC2)c2cc(F)ccc21` are 31.6 nM and 2.51 nM.
On to `CN1C(=O)OC2(CCN(CCC[C@@](C)(C(=O)N[C@H](Cc3ccccc3)C(=O)NCCO)c3ccc(Cl)c(Cl)c3)CC2)c2cc(F)ccc21`, for which the Ki on Substance-P receptor is 15.8 nM; at Neuromedin-K receptor it was 126 nM.
In the same order, the values of `CN1C(=O)OC2(CCN(CC[C@@](C)(C(=O)N(C)[C@H](Cc3ccccc3)C(=O)NCCN)c3ccc(Cl)c(Cl)c3)CC2)c2cc(F)ccc21` are 2.51 nM and 7.94 nM.
With `CN1C(=O)OC2(CCN(CC[C@@](C)(C(=O)N(C)[C@H](Cc3ccccc3)C(=O)NCCCN)c3ccc(Cl)c(Cl)c3)CC2)c2cc(F)ccc21`, the Ki at Substance-P receptor is 3.98 nM; on Neuromedin-K receptor, 25.1 nM.
On to `CN1C(=O)OC2(CCN(CC[C@@H](C(=O)N(C)[C@@H](Cc3ccccc3)C(=O)NCCN)c3ccc(Cl)c(Cl)c3)CC2)c2cc(F)ccc21` (mixture of isomers), for which the Ki on Substance-P receptor was 126 nM; at Neuromedin-K receptor it was 1580 nM.
With `CN1C(=O)OC2(CCN(CC[C@@H](C(=O)N(C)[C@H](C(=O)NCCN)c3ccccc3)c3ccc(Cl)c(Cl)c3)CC2)c2cc(F)ccc21` (racemic), the Ki on Substance-P receptor is 631 nM; at Neuromedin-K receptor, 2510 nM.
